Experimental data as given in EPA's CvTdb concentration-time database.

Assays:
Rat [1] = assay: concentration in kidney after dosing; conditions: 3 h; dosed: Potassium Perfluorobutane Sulfonate; 20 mg/kg; oral; Female; Harlan Sprague Dawley
Rat [2] = assay: concentration in kidney after dosing; conditions: 6 h; dosed: Potassium Perfluorobutane Sulfonate; 20 mg/kg; oral; Female; Harlan Sprague Dawley
Rat [3] = assay: concentration in liver after dosing; conditions: 1 h; dosed: Potassium Perfluorobutane Sulfonate; 20 mg/kg; oral; Female; Harlan Sprague Dawley
Rat [4] = assay: concentration in plasma after dosing; conditions: dosed: Potassium Perfluorobutane Sulfonate, 4 mg/kg, oral, Male, Harlan Sprague Dawley
Rat [5] = assay: concentration in liver after dosing; conditions: 3 h; dosed: Potassium Perfluorobutane Sulfonate; 20 mg/kg; oral; Male; Harlan Sprague Dawley
Rat [6] = assay: concentration in plasma after dosing; conditions: 0.25 h; dosed: Potassium Perfluorobutane Sulfonate; 4 mg/kg; iv; Male; F344
Rat [7] = assay: concentration in liver after dosing; conditions: 6 h; dosed: Potassium Perfluorobutane Sulfonate; 20 mg/kg; oral; Female; Harlan Sprague Dawley
Mouse [8] = assay: concentration in plasma after dosing; conditions: 10 min; dosed: 2-Hydroxy-4-methoxybenzophenone; 250 mg/kg; oral; Male; B6C3F1
Rat [9] = assay: concentration in plasma after dosing; conditions: dosed: 2-Hydroxy-4-methoxybenzophenone, 250 mg/kg, oral, Male, F344
Mouse [10] = assay: concentration in plasma after dosing; conditions: 3 h; dosed: 2-Hydroxy-4-methoxybenzophenone; 50 mg/kg; iv; Male; B6C3F1
Rat [11] = assay: concentration in plasma after dosing; conditions: dosed: 2-Hydroxy-4-methoxybenzophenone, 8 mg/kg, iv, Female, F344
Mouse [12] = assay: concentration in plasma after dosing; conditions: 2.5 min; dosed: 2-Hydroxy-4-methoxybenzophenone; 250 mg/kg; oral; Male; B6C3F1
Mouse [13] = assay: concentration in plasma after dosing; conditions: 10 min; dosed: 2-Hydroxy-4-methoxybenzophenone; 50 mg/kg; iv; Female; B6C3F1
Rat [14] = assay: concentration in plasma after dosing; conditions: dosed: 2-Hydroxy-4-methoxybenzophenone, 8 mg/kg, iv, Female, F344; remark: listed apart in the source
Mouse [15] = assay: concentration in plasma after dosing; conditions: 2 h; dosed: 2-Hydroxy-4-methoxybenzophenone; 50 mg/kg; iv; Female; B6C3F1
human = assay: concentration in urine after dosing; negative times count back from the end of exposure; conditions: dosed: methanol, inhalation, duration: 8 hr
Procedure, shortened: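 A PubMed search, classifier screening and manual review identified published in vivo toxicokinetic studies, which together with two structured collections supplied concentration-versus-time and amount-versus-time points. Points were mostly digitised from plot screenshots with WebPlotDigitizer, otherwise copied from tables. Dose, route, subject details and medium were hand-curated from each paper, and sampling and analytical methods are those of the sources, often unreported.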

Rat [16] = assay: concentration in plasma after dosing; conditions: dosed: 678-39-7, 12 mg/kg, iv, Male, F344
Rat [17] = assay: concentration in plasma after dosing; conditions: dosed: Fluorotelomer alcohol 8+2, 12 mg/kg, oral, Male, Harlan Sprague Dawley
Rat [18] = assay: concentration in kidney after dosing; conditions: 24 h; dosed: Perfluorooctanoic acid; 80 mg/kg; oral; Female; Harlan Sprague Dawley
Rat [19] = assay: concentration in kidney after dosing; conditions: 24 h; dosed: Perfluorooctanoic acid; 12 mg/kg; oral; Male; Harlan Sprague Dawley
Rat [20] = assay: concentration in plasma after dosing; conditions: 192 h; dosed: 678-39-7; 12 mg/kg; iv; Male; F344
Rat [21] = assay: concentration in liver after dosing; conditions: 12 h; dosed: Perfluorooctanoic acid; 80 mg/kg; oral; Female; Harlan Sprague Dawley
Rat [22] = assay: concentration in plasma after dosing; conditions: dosed: Nitrite, 20 mg/kg, iv, Male, F344
Rat [23] = assay: concentration in plasma after dosing; conditions: 10 min; dosed: Nitrite; 80 mg/kg; oral; Female; F344
Rat [24] = assay: concentration in plasma after dosing; conditions: 5 min; dosed: Nitrite; 80 mg/kg; oral; Female; F344

O=S(=O)([O-])C(F)(F)C(F)(F)C(F)(F)C(F)(F)F.[K+] [Potassium Perfluorobutane Sulfonate]
concentration in kidney (Rat [1]): 10500 ng/g
concentration in kidney (Rat [2]): 3360 ng/g
concentration in liver (Rat [3]): 27800 ng/g
concentration in plasma (Rat [4]; 0.5 h): 6060 ng/mL
concentration in plasma (Rat [4]; 9 h): 5230 ng/mL
concentration in liver (Rat [5]): 64100 ng/g
concentration in plasma (Rat [6]): 16400 ng/mL
concentration in liver (Rat [7]): 2620 ng/g

COc1ccc(C(=O)c2ccccc2)c(O)c1 [2-Hydroxy-4-methoxybenzophenone]
concentration in plasma (Mouse [8]): 93.1 ng/mL
concentration in plasma (Rat [9]; 0.25 h): 55.5 ng/mL
concentration in plasma (Rat [9]; 4 h): 84 ng/mL
concentration in plasma (Mouse [10]): 218 ng/mL
concentration in plasma (Rat [11]; 0.25 h): 120 ng/mL
concentration in plasma (Rat [11]; 4 h): 75.6 ng/mL
concentration in plasma (Mouse [12]): 18.2 ng/mL
concentration in plasma (Mouse [13]): 11500 ng/mL
concentration in plasma (Rat [14]; 0.25 h): 1800 ng/mL
concentration in plasma (Rat [14]; 4 h): 38.7 ng/mL
concentration in plasma (Mouse [15]): 317 ng/mL

CO [methanol]
concentration in urine (human; 0 h, 78 ppm): 3490 ng/mL
concentration in urine (human; 0 h, 158 ppm): 6700 ng/mL
concentration in urine (human; 0 h, 231 ppm): 9600 ng/mL
concentration in urine (human; 53 s, 300 mg/m^3, male): 9620 ng/mL
concentration in urine (human; 65 s, 205 mg/m^3, male): 6690 ng/mL
concentration in urine (human; 67 s, 102 mg/m^3, male): 3420 ng/mL
concentration in urine (human; 1.997 h, 300 mg/m^3, male): 7640 ng/mL
concentration in urine (human; 2 h, 78 ppm): 2290 ng/mL
concentration in urine (human; 2 h, 158 ppm): 5240 ng/mL
concentration in urine (human; 2 h, 231 ppm): 7600 ng/mL
concentration in urine (human; 2.005 h, 205 mg/m^3, male): 5340 ng/mL
concentration in urine (human; 2.035 h, 102 mg/m^3, male): 2420 ng/mL
concentration in urine (human; 3.995 h, 300 mg/m^3, male): 4350 ng/mL
concentration in urine (human; 4 h, 102 mg/m^3, male): 1630 ng/mL
concentration in urine (human; 4 h, 78 ppm): 1770 ng/mL
concentration in urine (human; 4 h, 158 ppm): 2690 ng/mL
concentration in urine (human; 4 h, 231 ppm): 4360 ng/mL
concentration in urine (human; 4.036 h, 205 mg/m^3, male): 2760 ng/mL
concentration in urine (human; 5.995 h, 102 mg/m^3, male): 1360 ng/mL
concentration in urine (human; 6 h, 78 ppm): 1470 ng/mL
concentration in urine (human; 6 h, 158 ppm): 1830 ng/mL
concentration in urine (human; 6 h, 231 ppm): 2400 ng/mL
concentration in urine (human; 6.026 h, 205 mg/m^3, male): 1810 ng/mL
concentration in urine (human; 6.031 h, 300 mg/m^3, male): 2430 ng/mL
concentration in urine (human; 10.88 h, 205 mg/m^3, male): 1280 ng/mL
concentration in urine (human; 10.91 h, 102 mg/m^3, male): 1090 ng/mL
concentration in urine (human; 10.94 h, 300 mg/m^3, male): 1480 ng/mL
concentration in urine (human; 11 h, 78 ppm): 1140 ng/mL
concentration in urine (human; 11 h, 158 ppm): 1360 ng/mL
concentration in urine (human; 11 h, 231 ppm): 1660 ng/mL
concentration in urine (human; 15.5 h, 231 ppm): 1030 ng/mL
concentration in urine (human; 15.71 h, 205 mg/m^3, male): 1140 ng/mL
concentration in urine (human; -1.981 h, 102 mg/m^3, male, during exposure): 3130 ng/mL
concentration in urine (human; -1.993 h, 300 mg/m^3, male, during exposure): 8430 ng/mL
concentration in urine (human; -2 h, 78 ppm, during exposure): 3090 ng/mL
concentration in urine (human; -2 h, 158 ppm, during exposure): 5920 ng/mL
concentration in urine (human; -2 h, 231 ppm, during exposure): 8400 ng/mL
concentration in urine (human; -2.068 h, 205 mg/m^3, male, during exposure): 5830 ng/mL
concentration in urine (human; -3.984 h, 102 mg/m^3, male, during exposure): 2500 ng/mL
concentration in urine (human; -4 h, 78 ppm, during exposure): 2390 ng/mL
concentration in urine (human; -4 h, 158 ppm, during exposure): 4820 ng/mL
concentration in urine (human; -4 h, 231 ppm, during exposure): 6830 ng/mL
concentration in urine (human; -4.031 h, 300 mg/m^3, male, during exposure): 6790 ng/mL
concentration in urine (human; -4.073 h, 205 mg/m^3, male, during exposure): 4890 ng/mL
concentration in urine (human; -5.962 h, 102 mg/m^3, male, during exposure): 1700 ng/mL
concentration in urine (human; -5.977 h, 205 mg/m^3, male, during exposure): 3090 ng/mL
concentration in urine (human; -6 h, 78 ppm, during exposure): 1750 ng/mL
concentration in urine (human; -6 h, 158 ppm, during exposure): 3090 ng/mL
concentration in urine (human; -6 h, 231 ppm, during exposure): 4340 ng/mL
concentration in urine (human; -6.075 h, 300 mg/m^3, male, during exposure): 4350 ng/mL
concentration in urine (human; -7.832 h, 102 mg/m^3, male, during exposure): 802 ng/mL
concentration in urine (human; -7.832 h, 205 mg/m^3, male, during exposure): 802 ng/mL
concentration in urine (human; -7.859 h, 300 mg/m^3, male, during exposure): 802 ng/mL
concentration in urine (human; -8 h, 78 ppm, during exposure): 572 ng/mL
concentration in urine (human; -8 h, 158 ppm, during exposure): 1030 ng/mL
concentration in urine (human; -8 h, 231 ppm, during exposure): 1340 ng/mL

O=C(O)C(F)(F)C(F)(F)C(F)(F)C(F)(F)C(F)(F)C(F)(F)C(F)(F)F [Perfluorooctanoic acid]
concentration in plasma (Rat [16]; 1 h): 342 ng/mL
concentration in plasma (Rat [16]; 6 h): 463 ng/mL
concentration in plasma (Rat [17]; 0.5 h): 79.5 ng/mL
concentration in plasma (Rat [17]; 9 h): 793 ng/mL
concentration in kidney (Rat [18]): 14000 ng/g
concentration in kidney (Rat [19]): 28700 ng/g
concentration in plasma (Rat [20]): 310 ng/mL
concentration in liver (Rat [21]): 59900 ng/g

O=N[O-] [Nitrite]
concentration in plasma (Rat [22]; 10 min): 4800 ng/mL
concentration in plasma (Rat [22]; 1.25 h): 1700 ng/mL
concentration in plasma (Rat [23]): 15400 ng/mL
concentration in plasma (Rat [24]): 9600 ng/mL
